Rows were chosen to be rich in hits. Some 2% of all compounds tested hit in one or more screens of this group.
Autophagy mod: modulators of autophagy; MEF GFP-LC3 puncta imaging; test concentration mostly 10 µM; calls only at 10 µM (by protocol); 190,000 compounds, 0.98% hits; AID 463193;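 active = percentage of spot-positive cells more than 3 SD above its plate mean, without a fluorescence outlier flag or 80% toxicity; inconclusive = no clear call, values can overlap the other calls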;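 also: spot-positive cell cutoff set from DMSO-treated cells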
Dynein transport: dynein cargo transport inhibition. 3617.4 mouse cells, GR-EGFP nuclear translocation imaging; test concentration mostly 20 µM; stimulated with dexamethasone, 1 µM; active compounds read low. z-score, hits read low. 220,000 compounds, 0.47% hits;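 active = plate z-score of nuclear minus cytoplasmic receptor signal below a set negative limit, without overly bright fluorescence or cell loss, cut at about -3.5 in these data, passing the limit was not always enough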;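 also: z-score of nuclear minus cytoplasmic ring GR-EGFP intensity difference per well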
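Medium: Induction medium lacking tetracycline, stripped serum | Probe or stimulus: 1.0 µM final dexamethasone stimulus | Schedule: 48 h induction, then 1 h compound, then 30 min agonist, 37 °C | Signal: Automated 10x imaging of fixed Hoechst-stained cells | Evaluation: Per-cell GR-EGFP intensity, nucleus versus surrounding cytoplasmic ring, well-averaged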
Furin inhibitor: human furin inhibition | P09958 | purified furin, fluorogenic substrate cleavage | inhibition, % at 20 µM or 30 µM | 220,000 compounds, 0.061% hits | AID 463115; in the data active = inhibition above about 25%
Target sequence (P09958 108-714 limits assumed): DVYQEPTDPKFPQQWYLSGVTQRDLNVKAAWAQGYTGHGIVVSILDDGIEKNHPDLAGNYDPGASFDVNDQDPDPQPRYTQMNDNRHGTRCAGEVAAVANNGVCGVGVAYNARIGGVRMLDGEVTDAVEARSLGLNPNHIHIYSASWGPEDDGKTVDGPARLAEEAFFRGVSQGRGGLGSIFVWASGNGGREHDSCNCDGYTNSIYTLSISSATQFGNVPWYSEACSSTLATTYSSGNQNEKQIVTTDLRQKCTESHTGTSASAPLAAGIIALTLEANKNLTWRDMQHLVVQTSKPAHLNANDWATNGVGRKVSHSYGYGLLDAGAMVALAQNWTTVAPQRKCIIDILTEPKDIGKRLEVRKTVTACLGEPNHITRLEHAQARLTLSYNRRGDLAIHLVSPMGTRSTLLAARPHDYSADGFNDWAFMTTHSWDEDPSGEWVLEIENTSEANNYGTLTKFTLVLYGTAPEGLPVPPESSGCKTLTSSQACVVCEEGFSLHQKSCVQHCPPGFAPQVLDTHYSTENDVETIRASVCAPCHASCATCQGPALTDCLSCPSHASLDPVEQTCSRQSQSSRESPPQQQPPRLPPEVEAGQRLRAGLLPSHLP
Insulin prom inh: TRM-6 insulin promoter activity inhibition | TRM-6 cells (human fetal islet line), insulin promoter-eGFP reporter, imaging; reporter expression induced with tamoxifen | inhibition, % at 2 µM | 130,000 compounds, 0.9% hits;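 active = inhibition above the mean plus 3 SD, with well images judged a real hit on visual review, cut at about 60% in these data, passing the limit was not always enough; inconclusive = inhibition over the cutoff but images rejected on review; inactive = inhibition not above the cutoff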
Ins promoter up: MIN6 insulin promoter up-regulation. MIN6 insulin promoter-GFP reporter, high-content imaging; active compounds read high. z-score at 5 µM. 190,000 compounds, 0.3% hits. AID 1625;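 active = z-score above 3 at 5 µM with at least 500 cells counted in the well; inconclusive = wells under 500 cells, flagged as cytotoxic or low count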
HSV augment: HSV replication enhancement; maximum fold increase; 220,000 compounds, 0.005% hits; AID 1956; HSV replication augmentation in cells, fold increase; in the data active = maximum fold increase above about 1.5; inconclusive = no clear call, values can overlap the other calls; tested in PC3 cells
Active calls of the source: *; i = inactive; ? = inconclusive; . = not tested or not shown; + = active, no number.

SMILES	Autophagy mod	Dynein transport	Furin inhibitor	Insulin prom inh	Ins promoter up	HSV augment
COc1cc(C2Nc3cccc4cccc(c34)N2)cc(OC)c1O	+	-3.7*	-14	14	.	i
CCc1ccc2c(c1)C1(NN=C(c3cccc4ccccc34)S1)C(=O)N2 (stereo not given)	+	-0.24	-7	-381	.	i
O=C(CCC1CCCCC1)Nc1ccccc1C(=O)N1CCOCC1	i	2.9	-19	.	.	i
CCC(OC(=O)c1cccs1)C(=O)NCc1ccc2c(c1)OCO2 (stereo not given)	i	-0.13	-25	-43	0.29	i
O=C(OCC(=O)N1CCCC1)c1ccccc1OCc1ccccc1	i	1.8	-13	-58	.	i
CNC(=O)C1CC(=O)N(CCc2ccc(OC)c(OC)c2)C(=Nc2ccc(F)cc2)S1 (stereo not given)	i	-0.55	-24	.	-0.39	i
COC(=O)c1c[nH]n2c(=O)c(Cc3ccc(F)cc3Cl)c(C)nc12	i	1.9	-5	.	3.4*	i
CCCC(=O)Nc1cc(C(F)(F)F)ccc1N1CCOCC1	i	-0.46	-11	25	0.36	i
O=C(OCC(=O)N1CCCc2ccccc21)c1ccc(Cl)nc1	i	-0.27	-16	80*	0.95	i
COc1cccc(NC(=S)/C(=C(\[O-])c2ccc(C)c([N+](=O)[O-])c2)[n+]2ccccc2)c1	i	0.88	-11	77*	-0.14	i
CCOc1ccc(OCC(=O)Nc2ccc(OC)cc2[N+](=O)[O-])cc1	i	-0.23	-13	.	0.45	i
Nc1cccc2nc3ccccc3cc12	+	-2.3	-21	.	-4.2	i
C=CCN(CC=C)C(=S)NC(=O)c1ccc(C)c(Br)c1	i	0.51	-17	48	-0.4	i
COc1ccc(-n2c(O)c(C=Nc3ccccc3)c3ccccc3c2=O)cc1	+	-0.94	-30	-6	-0.6	i
Cc1nc2ccccn2c1C(=O)/C=C/c1cccc([N+](=O)[O-])c1	+	-2.5	-8	.	-0.21	i
Cc1cccc(NC(=S)N(Cc2ccc(Cl)cc2)Cc2ccc(C(=O)O)cc2)c1	+	-0.1	-17	.	-0.78	i
COc1ccc(NC(=O)c2ccc(S(=O)(=O)N(C)c3ccccc3)cc2)cn1	.	-1.2	-23	.	1.1	i
CCc1ccc(C(=O)NNC(=S)Nc2ccc(S(N)(=O)=O)cc2)s1	i	-1.1	-28	.	.	i
CN(C)CCn1c(=S)[nH]c2ncccc2c1=O	i	1.2	-1	.	-0.86	i
COc1cc(/C=C\C(=O)NCc2ccc3[nH]c(C)cc3c2)cc(OC)c1OC	i	-0.43	-17	66*	0.3	i
COc1ccc(-c2c(C)n([O-])c3c([n+]2=O)CCC3)cc1OC	i	-0.3	-14	31	.	i
CC(Oc1ccc(Cl)cc1Cl)C(=O)Nc1ccc(N2CCN(C)CC2)cc1 (stereo not given)	+	0.26	-10	-36	-0.12	i
O=C(CSCc1ccco1)Nc1cc(C(F)(F)F)ccc1N1CCOCC1	+	-0.32	-7	-55	0.54	i
Cc1ccc(N2C(=O)CC(N3CCN/C3=C3\CC/C(=C\c4ccccc4)C3=O)C2=O)cc1 (stereo not given)	i	1.3	-20	-6	1.1	i
Cc1c(NC(=O)c2ccccc2F)c(=O)n(-c2ccccc2)n1C	i	0.95	-12	-12	1.1	i
SMILES	Autophagy mod	Dynein transport	Furin inhibitor	Insulin prom inh	Ins promoter up	HSV augment
NC(=O)NCCN1CCN(c2ncc(C(F)(F)F)cc2Cl)CC1	i	2.3	-22	.	-0.16	i
CN(C)C(=O)C1C2NC(=S)N(c3cccc(Cl)c3)C1(C)Oc1ccc(Cl)cc12 (stereo not given)	i	-0.62	-15	-7	3.5*	i
CSc1nccc(-c2nn(-c3ccc(C)cc3)ccc2=O)n1	i	0.81	-13	8	-0.17	i
NS(=O)(=O)c1ccc(CCNC(=O)c2cccc(OC(F)F)c2)cc1	+	-0.41	-16	-69	-0.43	i
CSc1ccccc1NC(=O)CN1CC(C)OC(C)C1 (stereo not given)	i	1.2	-14	.	0.7	i
CNC(=S)N(CCc1ccccc1)Cc1cc2cc(OC)c(OC)cc2[nH]c1=O	i	3.4	-12	62*	-0.03	i
Oc1c(C(Nc2ccccn2)c2cccnc2)cc(Cl)c2cccnc12 (stereo not given)	+	-0.14	-16	27	-0.41	i
CN(C1CCCCC1)S(=O)(=O)c1cccc(C#N)c1	i	0.24	-25	-16	-1.2	i
